Measurements: ChEMBL document CHEMBL2093137, “WHO-TDR NTD Screening”
Converted amounts (≈) assume the structure as drawn.

Columns and labels:
Schistosoma mansoni = test: WHO-TDR: Schistosomiasis; type: functional; parameters: concentration or dose not given beside the values
Procedure, shortened: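 Percent inhibition and IC50 describe activity against whole Schistosoma mansoni worms of the Puerto Rican strain, tested as larvae and/or adults. The compounds screened were a diverse set of 10,000 from Life Chemicals, filtered for drug-likeness and reactive groups. Testing followed previously published standard procedures, with a reference drug as positive control.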

[1] = system: Trypanosoma brucei brucei; test: WHO-TDR: Human African Trypanosomiasis (HAT); type: functional, organism-based; settings: Squib-427
Procedure, shortened: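 Values are IC50 figures for antiparasitic potency. They come from a whole-organism screen of 10,000 diverse Life Chemicals compounds against bloodstream-form Trypanosoma brucei (Squib 427 strain).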

Trypanosoma cruzi = test: WHO-TDR: Chagas disease; type: functional, organism-based, Homo sapiens; settings: MRC5
Procedure, shortened: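 Following previously published standard procedures, with a reference drug as positive control, a whole-organism assay was run on Trypanosoma cruzi Tulahuen CL2 beta-galactosidase strain amastigotes inside MRC-5SV2 human lung fibroblast host cells. The 10,000 compounds tested formed a diverse Life Chemicals library filtered for drug-likeness and reactive groups. Results are expressed as IC50 for antiparasitic potency.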

Brugia malayi [2] = test: (§1) WHO-TDR: Lymphatic Filariasis; type: functional; parameters: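 tested at 10 µM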
Procedure, shortened: (§2)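 The screening set was a 10,000-compound diverse library from Life Chemicals, filtered for drug-likeness and for reactive groups. It was run against Brugia malayi microfilariae as whole organisms, using previously published standard procedures. Reference drugs acted as positive controls, and activity is reported both as percent inhibition and as IC50.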

Brugia malayi [3] = test: as §1; type: functional, organism-based; procedure, shortened: as §2
Plasmodium falciparum K1 = test: WHO-TDR: Malaria; type: functional, organism-based, Homo sapiens; settings: Erythrocyte
Procedure, shortened: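 Values are IC50 figures for antiplasmodial potency. They come from a whole-organism screen of 10,000 diverse Life Chemicals compounds against Plasmodium falciparum K1 growing inside human red blood cells, run by previously published standard procedures.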

Brugia malayi [4] = test: as §1; type: functional; parameters: concentration or dose not given beside the values; procedure, shortened: as §2; remark: listed apart in the source
Leishmania infantum = test: WHO-TDR: Leishmaniasis; type: functional, organism-based, Mus musculus; settings: Macrophage
Procedure, shortened: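 Values are IC50 figures for antiparasitic potency. They come from a whole-organism screen of a 10,000-compound diverse Life Chemicals library against Leishmania infantum MHOM/MA(BE)/67 amastigotes inside murine peritoneal macrophage host cells.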

[5] = WHO-TDR: Cytotoxicity; type: toxicity, cell-based; settings: human, MRC5 cells

SMILES	% Inhibition (Schistosoma mansoni)	IC50 [1]	IC50 (Trypanosoma cruzi)	% Inhibition (Brugia malayi [2])	IC50 (Brugia malayi [3])	IC50 (Plasmodium falciparum K1)	% Inhibition (Brugia malayi [4])	IC50 (Leishmania infantum)	IC50 [5]
COc1cccc(C(=O)Nc2nnc(-c3ccc4c(c3)CCCC4)o2)c1	25%	> 11.2 µg/mL	> 10.5 µg/mL	100%	2.18 µM	> 10.5 µg/mL	50%	3.31 µg/mL (≈ 9.49 µM)	> 10.5 µg/mL
Fc1cccc2sc(Nc3nc4c(s3)CCCC4)nc12	0%	> 9.16 µg/mL	> 9.16 µg/mL	100%	4.36 µM	> 9.16 µg/mL	50%	> 9.16 µg/mL	> 9.16 µg/mL
CS(=O)(=O)c1ccc2nc(Nc3nc4c(F)cccc4s3)sc2c1	0%	> 11.4 µg/mL	> 11.4 µg/mL	100%	4.49 µM	6.16 µg/mL (≈ 16.2 µM)	25%	> 11.4 µg/mL	> 11.4 µg/mL
COc1cccc2sc(Nc3nnc(-c4cccs4)o3)nc12	0%	0.346 µg/mL (≈ 1.05 µM)	0.313 µg/mL (≈ 0.947 µM)	100%	5.09 µM	1.25 µg/mL (≈ 3.78 µM)	50%	3.17 µg/mL (≈ 9.6 µM)	1.83 µg/mL (≈ 5.54 µM)
COc1cccc2sc(Nc3nc4c(s3)CCCC4)nc12	0%	3.81 µg/mL (≈ 12 µM)	> 9.52 µg/mL	100%	3.44 µM	> 9.52 µg/mL	50%	> 9.52 µg/mL	> 9.52 µg/mL
CCOC(=O)c1sc(NC(=O)C(C)Sc2ncnc3ccccc23)c(C(=O)OCC)c1C (configuration not stated)	0%	> 14.2 µg/mL	> 14.2 µg/mL	100%	4.36 µM	> 14.2 µg/mL	0%	> 14.2 µg/mL	> 14.2 µg/mL
O=C(Nc1nc2c(F)cc(F)cc2s1)c1nc2ccccc2s1	0%	> 11.1 µg/mL	> 10.4 µg/mL	100%	3.27 µM	> 10.4 µg/mL	50%	> 10.4 µg/mL	> 10.4 µg/mL
Cc1c(Cl)ccc2sc(NC(=O)c3ccc(S(=O)(=O)N4CC(C)CC(C)C4)cc3)nc12 (configuration not stated)	0%	> 15.3 µg/mL	> 14.3 µg/mL	100%	1.07 µM	> 14.3 µg/mL	80%	4.64 µg/mL (≈ 9.71 µM)	> 14.3 µg/mL
CC(=O)Nc1ccc2nc(Nc3nc4ccc(C(C)C)cc4s3)sc2c1	0%	4.49 µg/mL (≈ 11.7 µM)	2.37 µg/mL (≈ 6.2 µM)	100%	5.09 µM	2.19 µg/mL (≈ 5.72 µM)	25%	4.12 µg/mL (≈ 10.8 µM)	> 11.5 µg/mL
CCOc1cccc2sc(Nc3nc4ccc5sc(C)nc5c4s3)nc12	0%	> 12 µg/mL	> 12 µg/mL	100%	4.49 µM	> 12 µg/mL	50%	> 12 µg/mL	> 12 µg/mL
CCOC(=O)c1sc(Nc2nc3c(F)cccc3s2)nc1C	0%	> 10.1 µg/mL	> 10.1 µg/mL	100%	4.99 µM	> 10.1 µg/mL	50%	6.9 µg/mL (≈ 20.4 µM)	> 10.1 µg/mL
CC(C)c1ccc2nc(Nc3nc4ccc(S(C)(=O)=O)cc4s3)sc2c1	0%	> 12.1 µg/mL	> 12.1 µg/mL	100%	4.95 µM	> 12.1 µg/mL	25%	3.92 µg/mL (≈ 9.71 µM)	> 12.1 µg/mL
COc1cccc2sc(Nc3sc4c(c3C(N)=O)CCCC4)nc12	12.5%	0.947 µg/mL (≈ 2.63 µM)	3 µg/mL (≈ 8.35 µM)	100%	4.51 µM	4.55 µg/mL (≈ 12.7 µM)	50%	4.55 µg/mL (≈ 12.7 µM)	3.58 µg/mL (≈ 9.95 µM)
